Results on 6 molecules are retold here after ChEMBL document CHEMBL1687907, “Incorporation of a bioactive reverse-turn heterocycle into a peptide template using solid-phase synthesis to probe melanocortin receptor selectivity and ligand conformations by 2D 1H NMR” (J Med Chem, 2011).

What all share (type): functional, cell-based
One assay concerns the target Melanocortin receptor 4 (Mus musculus, UniProt P56450). In words: Agonist activity at mouse melanocortin 4 receptor expressed in HEK293 cells after 48 hrs by cAMP based beta-galactosidase reporter gene assay. In general terms: A reporter such as luciferase makes a cellular process visible.
Assay [1] deals with Melanocyte-stimulating hormone receptor (Mus musculus, UniProt Q01727). In words: Agonist activity at mouse melanocortin 1 receptor expressed in HEK293 cells after 48 hrs by cAMP based beta-galactosidase reporter gene assay.
Chain of Melanocyte-stimulating hormone receptor (Q01727 whole entry): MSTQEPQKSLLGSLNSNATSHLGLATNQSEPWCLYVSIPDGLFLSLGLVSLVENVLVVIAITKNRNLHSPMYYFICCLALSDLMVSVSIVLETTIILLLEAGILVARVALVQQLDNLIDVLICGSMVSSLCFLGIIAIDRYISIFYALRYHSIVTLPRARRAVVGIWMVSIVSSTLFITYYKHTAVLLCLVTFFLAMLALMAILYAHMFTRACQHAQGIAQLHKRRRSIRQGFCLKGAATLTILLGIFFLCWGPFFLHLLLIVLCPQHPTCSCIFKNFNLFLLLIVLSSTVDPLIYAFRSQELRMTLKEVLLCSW
Another assay deals with Melanocortin receptor 3 (Mus musculus, UniProt P33033). The assay can be described thus: Agonist activity at mouse melanocortin 3 receptor expressed in HEK293 cells after 48 hrs by cAMP based beta-galactosidase reporter gene assay.
Chain of Melanocortin receptor 3 (P33033 whole entry): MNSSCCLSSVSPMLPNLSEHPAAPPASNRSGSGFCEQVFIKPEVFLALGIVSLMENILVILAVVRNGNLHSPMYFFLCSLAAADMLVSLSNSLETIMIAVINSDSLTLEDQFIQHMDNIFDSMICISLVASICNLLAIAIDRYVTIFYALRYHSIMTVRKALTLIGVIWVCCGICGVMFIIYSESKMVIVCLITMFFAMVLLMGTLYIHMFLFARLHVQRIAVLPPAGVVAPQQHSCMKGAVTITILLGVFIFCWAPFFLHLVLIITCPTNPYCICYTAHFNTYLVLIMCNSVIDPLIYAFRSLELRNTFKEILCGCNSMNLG
Another assay concerns the target Melanocortin receptor 5 (Mus musculus, UniProt P41149). The assay can be described thus: Agonist activity at mouse melanocortin 5 receptor expressed in HEK293 cells after 48 hrs by cAMP based beta-galactosidase reporter gene assay.
Assay [2] addresses Melanocortin receptor 3 (Mus musculus) (UniProt P33033). In words: Agonist activity at mouse melanocortin 3 receptor expressed in HEK293 cells at 100 uM after 48 hrs by cAMP based beta-galactosidase reporter gene assay. In short, it runs like this: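 HEK-293 cells stably expressing mouse MC3R were CRE/β-galactosidase reporter transfected and stimulated 48 h later for 6 h in IBMX/BSA DMEM. Peptide concentrations reached 100 µM. ONPG read at OD405, normalized to protein and forskolin.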

pEC50: −log10 of the molar value. Activity calls are given as the source filed them. No cut-off for these calls is given here.

Chain of Melanocortin receptor 4 (P56450 whole entry): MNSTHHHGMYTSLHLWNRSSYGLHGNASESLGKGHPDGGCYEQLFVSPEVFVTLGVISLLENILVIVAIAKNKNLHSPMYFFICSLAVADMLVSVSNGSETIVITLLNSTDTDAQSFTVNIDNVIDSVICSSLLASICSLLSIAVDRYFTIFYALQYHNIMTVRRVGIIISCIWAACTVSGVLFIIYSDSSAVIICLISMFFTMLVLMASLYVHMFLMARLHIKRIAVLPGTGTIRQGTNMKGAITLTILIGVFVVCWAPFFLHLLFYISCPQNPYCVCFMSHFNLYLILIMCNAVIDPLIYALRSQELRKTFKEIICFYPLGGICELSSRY
Chain of Melanocortin receptor 5 (P41149 whole entry): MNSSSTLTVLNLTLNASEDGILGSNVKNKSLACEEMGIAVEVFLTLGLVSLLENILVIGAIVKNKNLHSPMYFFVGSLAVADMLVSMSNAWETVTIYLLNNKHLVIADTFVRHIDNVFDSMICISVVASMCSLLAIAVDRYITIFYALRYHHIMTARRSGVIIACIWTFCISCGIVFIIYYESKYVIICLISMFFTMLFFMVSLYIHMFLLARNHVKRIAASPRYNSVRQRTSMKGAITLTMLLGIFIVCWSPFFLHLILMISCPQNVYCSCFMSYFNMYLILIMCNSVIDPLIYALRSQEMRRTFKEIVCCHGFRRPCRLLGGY
Chain of Melanocortin receptor 3 (Mus musculus) (P33033 whole entry): as the sequence (P33033 whole entry) above

What is called pEC50 is the EC50 on a negative log10 scale, so that one unit is a factor of ten. Take `CC(=O)N[C@@H](Cc1cnc[nH]1)C(=O)N[C@H](Cc1ccccc1)C(=O)N[C@@H]1CSCC(=O)N([C@@H](Cc2c[nH]c3ccccc23)C(N)=O)C[C@H](CCCN=C(N)N)NC1=O`: the pEC50 is 6.19 at Melanocortin receptor 4, 6.79 in assay [1], 5.12 at Melanocortin receptor 3 and 6.47 at Melanocortin receptor 5.
For `C[C@@H]1NC(=O)[C@H](CC(N)=O)NC(=O)[C@H](Cc2c[nH]c3ccccc23)NC(=O)[C@H](CCCNC(=N)N)NC(=O)[C@@H](Cc2ccccc2)N2C[C@H](Cc3cnc[nH]3)NC(=O)[C@@H](CSCC2=O)NC(=O)[C@@H](NC(=O)[C@@H](N)Cc2ccc(O)cc2)CSSC[C@@H](C(=O)N[C@@H](Cc2ccc(O)cc2)C(N)=O)NC(=O)[C@H](Cc2ccccc2)NC1=O`, the result in assay [2] was inactive.
On the same count and under the same terms, as for `C[C@@H]1NC(=O)[C@H](CC(N)=O)NC(=O)[C@H](Cc2c[nH]c3ccccc23)NC(=O)[C@H](CCCNC(=N)N)N2C[C@@H](Cc3ccccc3)NC(=O)[C@H](CSCC2=O)NC(=O)[C@H](Cc2cnc[nH]2)NC(=O)[C@@H](NC(=O)[C@@H](N)Cc2ccc(O)cc2)CSSC[C@@H](C(=O)N[C@@H](Cc2ccc(O)cc2)C(N)=O)NC(=O)[C@H](Cc2ccccc2)NC1=O`, the entry is “inactive”.
Take `C[C@@H]1NC(=O)[C@H](CC(N)=O)NC(=O)[C@H](Cc2c[nH]c3ccccc23)N2C[C@H](CCCN=C(N)N)NC(=O)[C@H](CSCC2=O)NC(=O)[C@@H](Cc2ccccc2)NC(=O)[C@H](Cc2cnc[nH]2)NC(=O)[C@@H](NC(=O)[C@@H](N)Cc2ccc(O)cc2)CSSC[C@@H](C(=O)N[C@@H](Cc2ccc(O)cc2)C(N)=O)NC(=O)[C@H](Cc2ccccc2)NC1=O`: the pEC50 on Melanocortin receptor 4 was 7.07; in assay [1], 7.48; at Melanocortin receptor 3 it was 6.31; on Melanocortin receptor 5, 7.14.
On Melanocortin receptor 4, `C[C@@H]1NC(=O)[C@H](CC(N)=O)NC(=O)[C@H](Cc2c[nH]c3ccccc23)NC(=O)[C@H](CCCNC(=N)N)N2C[C@@H](Cc3ccccc3)NC(=O)[C@@H](CSCC2=O)NC(=O)[C@H](Cc2cnc[nH]2)NC(=O)[C@@H](NC(=O)[C@@H](N)Cc2ccc(O)cc2)CSSC[C@@H](C(=O)N[C@@H](Cc2ccc(O)cc2)C(N)=O)NC(=O)[C@H](Cc2ccccc2)NC1=O` showed a pEC50 of 5.49.
Take `C[C@@H]1NC(=O)[C@H](CC(N)=O)NC(=O)[C@H](Cc2c[nH]c3ccccc23)NC(=O)[C@H](CCCN=C(N)N)NC(=O)[C@@H](Cc2ccccc2)NC(=O)[C@H](Cc2cnc[nH]2)NC(=O)[C@@H](NC(=O)[C@@H](N)Cc2ccc(O)cc2)CSSC[C@@H](C(=O)N[C@@H](Cc2ccc(O)cc2)C(N)=O)NC(=O)[C@H](Cc2ccccc2)NC1=O`: the pEC50 is 9.57 at Melanocortin receptor 4, 9.46 in assay [1], 8.70 at Melanocortin receptor 3 and 8.64 at Melanocortin receptor 5.
